Rpn11 block: Rpn11 (PSMD14) deubiquitinase inhibitors, primary screen, biochemical, fluorescence polarization, uHTS | 26S proteasome non-ATPase regulatory subunit 14 (Homo sapiens), O00487 | human 26S proteasome, Ub4-pepOG fluorescence polarization; 20S core pre-blocked with epoxomicin | inhibition, % at 20 µM | 360,000 tested, 0.59% active | AID 588493, 2011;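 active = inhibition at 20 µM, scaled to each plate's controls, above about 33%, limit read from the data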
Xi reactivation: activators of inactive X chromosome reactivation, primary screen, imaging, XiGFP fibroblasts, GFP high-content imaging, set 2. AID 743238, 2013. activation, % at 7.58 µM. XiGFP mouse fibroblasts, % GFP-positive cells imaging, 3 d; cells co-treated with 5-aza-dC sensitizer; scaled so ellipticine positive control = 100%. 360,000 tested, 0.055% active;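 active = mean normalized replicate activation at least 10% and every replicate at or above 10%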
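System: 68-5-11 XiGFP fibroblast line; Timing: 3 days compound exposure; Compound dosing: one concentration, pinned; Benchmarks: positive control ellipticine, 6 µM final; Buffer or medium: DMEM containing 5-aza-dC.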
Rin1 Abl inh: inhibitors of Rin1-Abl protein binding, primary screen, biochemical, TR-FRET; Tyrosine-protein kinase ABL1 (Homo sapiens) + Ras and Rab interactor 1 (Homo sapiens), …; inhibition, % at 7.35 µM; 360,000 tested, 0.4% active; AID 588664, 2011; in the data active = inhibition above about 5%, passing the limit was not always enough
NadD block: inhibitors of S. aureus NadD, primary screen, biochemical, colorimetric, uHTS; Nicotinate-nucleotide adenylyltransferase NadD (Staphylococcus aureus N315); purified NadD enzyme, colorimetric absorbance read-out; inhibition, % at 20 µM; 360,000 tested, 0.78% active; in the data active = inhibition above about 26%
ABHD5 PLIN5 PPI: ABHD5-PLIN5 interaction inhibitors, primary screen, cell lysate, split luciferase complementation, luminescence. Perilipin-5 (Homo sapiens) + 1-acylglycerol-3-phosphate O-acyltransferase ABHD5 (Homo …. Split G. princeps luciferase complementation, 4 h. inhibition, % at 4 µM. 360,000 tested, 0.78% active. AID 602281, 2012;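 active = inhibition above the mean inhibition across every tested compound plus 3 SD, cut at about 22% in these data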
ABHD5 PLIN5 conf: ABHD5-PLIN5 interaction inhibitors, confirmation, biochemical, luminescence; shares compounds with ABHD5 PLIN5 PPI; 2,200 tested, 67% active; inhibition, % at 4 µM; AID 651612, 2012; in the data active = inhibition above about 23%
HNF4 counter: HNF4 dimerization inhibitors, counter-screen for ABHD5-PLIN5 interaction inhibitor project, biochemical, split-luciferase complementation, luminescence; shares compounds with ABHD5 PLIN5 PPI; 2,200 tested, 77% active; inhibition, % at 4 µM;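 active = mean inhibition across replicate wells exceeding the computed hit threshold, cut at about 13% in these data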;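 also: light from luciferase halves that rejoin when HNF4 fusion proteins dimerize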
Target sequence (P41235 whole entry, looked up, the tested form may be a part): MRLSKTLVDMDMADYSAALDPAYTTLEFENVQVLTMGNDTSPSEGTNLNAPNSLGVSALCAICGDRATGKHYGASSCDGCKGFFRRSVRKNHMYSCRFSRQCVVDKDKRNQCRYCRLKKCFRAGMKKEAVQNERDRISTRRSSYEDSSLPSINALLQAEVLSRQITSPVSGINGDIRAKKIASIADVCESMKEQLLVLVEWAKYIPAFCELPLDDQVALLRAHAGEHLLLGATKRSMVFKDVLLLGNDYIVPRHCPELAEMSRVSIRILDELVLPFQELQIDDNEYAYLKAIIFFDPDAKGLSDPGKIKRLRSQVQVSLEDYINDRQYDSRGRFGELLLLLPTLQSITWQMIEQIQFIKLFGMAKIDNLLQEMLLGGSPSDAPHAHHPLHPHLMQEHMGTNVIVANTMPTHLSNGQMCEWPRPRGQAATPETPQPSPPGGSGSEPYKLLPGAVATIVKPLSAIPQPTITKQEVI
Large screens that a line does not name were inactive (follow-up assays come after a bar, where shown). Compounds with a hit are over-represented: about 1.9% of the library has one in this group of screens.

C=CCOc1ccc(/C=C/C(=O)OCC(=O)NCc2cccc(OC)c2)cc1	none
Cc1cc(Br)ccc1SCC(=O)OCC(=O)Nc1ncc(C(F)(F)F)cc1Cl	none
O=c1c(-c2ccco2)nc2ccccc2n1C(c1ccccn1)c1nc2ccccc2[nH]1 (stereo unspecified)	ABHD5 PLIN5 PPI 37 (no result: Rpn11 block, Rin1 Abl inh, NadD block) | ABHD5 PLIN5 conf 33 | HNF4 counter 59
COc1ccc2c3c(n(C)c2c1)[C@H](CO)N(C(=O)CN(C)C)CC31CCN(C(=O)CN(C)C)CC1	none (no result: Rpn11 block, Rin1 Abl inh, NadD block, ABHD5 PLIN5 PPI)
COc1cc2c(cc1OC)C1(Nc3c-2c(C)nn3-c2ccccc2)C(=O)Nc2ccccc21 (stereo unspecified)	none (no result: Xi reactivation)
CCNC(=S)N/N=C/c1cc(C)n(-c2ccc(Cl)cc2)c1C	none
O=S(=O)(C/C(=C/CO)S(=O)(=O)c1ccccc1)c1ccccc1	ABHD5 PLIN5 PPI 65 (no result: Xi reactivation) | ABHD5 PLIN5 conf 95 | HNF4 counter 92
O=C1OC(/C(=C\Nc2ccccc2)[N+](=O)[O-])c2ccccc21 (stereo unspecified)	ABHD5 PLIN5 PPI 42 | ABHD5 PLIN5 conf inactive | HNF4 counter 26
Cc1ccc(S(=O)(=O)N2C[C@H]3n4c(=O)ccc(=O)n4C[C@H](OC(=O)NCC4CCCCC4)[C@@]3(O)C2)cc1	ABHD5 PLIN5 PPI 26 | ABHD5 PLIN5 conf 63 | HNF4 counter 45
COc1ccc(N=C2NC(=O)/C(=C/c3ccco3)S2)cc1	none
C=CCN1C(=O)N/C(=C/c2ccc(N3CCOCC3)o2)C1=O	none (no result: Rpn11 block, Rin1 Abl inh, NadD block, ABHD5 PLIN5 PPI)
C[C@H](CO)N1C[C@H](C)[C@H](CN(C)Cc2ccc(C(=O)Nc3ccccc3N)cc2)Oc2ccc(NC(=O)NC3CCCCC3)cc2CC1=O	none (no result: Rpn11 block, Rin1 Abl inh, NadD block, ABHD5 PLIN5 PPI)
C=CCOc1ccc(C=CC(=O)c2c(O)c(OC)c(OC)c(OC)c2OC)cc1	ABHD5 PLIN5 PPI 59 | ABHD5 PLIN5 conf 72 | HNF4 counter 56
CN(C)/C=C/C(=O)c1ccc(Br)cc1	none
COc1ccc(-n2cc(CNC3CCN(C)CC3)c(-c3cccc(F)c3)n2)cc1	ABHD5 PLIN5 PPI 32 | ABHD5 PLIN5 conf inactive | HNF4 counter inactive
C[C@@H]1CN([C@H](C)CO)C(=O)c2ccccc2-c2ccccc2CO[C@@H]1CN(C)C(=O)C1CC1	none (no result: Rpn11 block, Rin1 Abl inh, NadD block, ABHD5 PLIN5 PPI)
Cc1sc(C(C2C(=O)CC(C)(C)CC2=O)C2C(=O)CC(C)(C)CC2=O)cc1[N+](=O)[O-]	ABHD5 PLIN5 PPI 56 | ABHD5 PLIN5 conf 92 | HNF4 counter 89
O=C(Nc1ccn(CCOC(=O)c2ccccc2)c(=O)n1)c1ccccc1	none
CSc1ccc(CN(C)CC(=O)Nc2ccc(NC(C)=O)cc2)cc1	ABHD5 PLIN5 PPI 102 | ABHD5 PLIN5 conf inactive | HNF4 counter inactive
CC(C)(C)[S@@](=O)N1Cc2cc(C(=O)N[C@@H]3CCN(Cc4ccccc4)C3)nc(-c3cccc(-c4ccncc4)c3)c2[C@H]1CCO	none (no result: Rpn11 block, Rin1 Abl inh, NadD block, ABHD5 PLIN5 PPI)
O=S(=O)(/N=S1/CC=CCN1S(=O)(=O)c1ccccc1)c1ccccc1 (stereo unspecified)	ABHD5 PLIN5 PPI 71 (no result: Xi reactivation) | ABHD5 PLIN5 conf 60 | HNF4 counter 101
COc1cc(/C=C/c2cc(C(F)(F)F)[nH]c(=O)n2)cc(OC)c1OC	ABHD5 PLIN5 PPI 31 | ABHD5 PLIN5 conf 47 | HNF4 counter 43
O=c1c(-c2ccccc2)nc2ccccc2n1C(c1ccccn1)c1nc2ccccc2[nH]1 (stereo unspecified)	none (no result: Rpn11 block, Rin1 Abl inh, NadD block)
Cc1ccccc1-c1ccc([C@H]2[C@H](CO)N3C(=O)CN(C(=O)NC4CCCC4)C[C@@H]23)cc1	none (no result: Rpn11 block, Rin1 Abl inh, NadD block, ABHD5 PLIN5 PPI)

Screening data (PubChem)
